In ChEMBL document CHEMBL1145831 (J Med Chem, 2003):

Assays:
[1] = test system: Mus musculus; assay: In vivo antitumor activity against murine pancreatic adenocarcinoma and measured as number of deaths on a schedule of 5-10 day and at a total dose of 210 mg/kg; type: ADME, organism-based; parameters: dose 210 mg/kg
Summary of the method: (§1)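 Mice bearing drug-sensitive murine pancreatic adenocarcinoma Panc-03 were dosed on the listed days at the listed total doses. Dosing solutions were made in water from stock solutions and injected within 20 min. Chlorohydrin solutions were acidified with 0.05% citric acid. Tolerance was recorded as body weight loss and number of deaths.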

[2] = test system: Mus musculus; assay: In vivo antitumor activity against murine pancreatic adenocarcinoma and measured as number of deaths on a schedule of 5-10 day and at a total dose of 270 mg/kg; type: ADME, organism-based; parameters: dose 270 mg/kg; summary of the method: as §1
[3] = test system: Mus musculus; assay: In vivo antitumor activity against murine pancreatic adenocarcinoma and measured as number of deaths on a schedule of 5-10 day and at a total dose of 402 mg/kg; type: ADME, organism-based; parameters: dose 402 mg/kg; summary of the method: as §1
[4] = test system: Mus musculus; assay: Ratio of the median tumor weight in the treatment group over the median tumor weight in the control group on a schedule of 5-10 day and at a total dose of 210 mg/kg; type: functional
Summary of the method: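 Panc-03 murine pancreatic adenocarcinoma in mice, with injectable solutions prepared in water from stock and given within 20 min; chlorohydrins were acidified with 0.05% citric acid. %T/C is median tumor weight of the treated group over that of the control group × 100, calculated when control median tumor weight reaches 1 g. T/C ≤ 42% is taken as significant activity.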

[5] = test system: Mus musculus; assay: Ratio of the median tumor weight in the treatment group over the median tumor weight in the control group on a schedule of 5-10 day and at a total dose of 270 mg/kg; type: functional
Summary of the method: (§2)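 Murine pancreatic adenocarcinoma Panc-03 tumors in mice. T/C is the median tumor weight of the treated group over that of controls, ×100, taken when control median tumor weight reaches 1 g. T/C ≤42% counts as significant antitumor activity. Dosing solutions were prepared aqueous from stock solutions and injected within 20 min.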

[6] = test system: Mus musculus; assay: Ratio of the median tumor weight in the treatment group over the median tumor weight in the control group on a schedule of 5-10 day and at a total dose of 402 mg/kg; type: functional; summary of the method: as §2
[7] = test system: Mus musculus; assay: In vivo antitumor activity against murine pancreatic adenocarcinoma and measured as % weight loss on a schedule of 5-10 day and at a total dose of 402 mg/kg; type: functional; summary of the method: as §1
[8] = test system: Mus musculus; assay: In vivo antitumor activity against murine pancreatic adenocarcinoma and measured as % weight loss on a schedule of 5-10 day and at a total dose of 210 mg/kg; type: functional; summary of the method: as §1
[9] = test system: Mus musculus; assay: In vivo antitumor activity against murine pancreatic adenocarcinoma and measured as % weight loss on a schedule of 5-10 day and at a total dose of 270 mg/kg; type: functional; summary of the method: as §1

Work on `COc1ccc(C[C@H]2NC(=O)/C=C/C[C@@H]([C@H](C)[C@@H](O)[C@@H](Cl)c3ccccc3)OC(=O)[C@H](CC(C)C)OC(=O)C(C)(C)CNC2=O)cc1Cl` yielded a Death [1] of 0, a Death [2] of 0 and a Death [3] of 0. The T/C [4] was 0%, the T/C [5] was 0% and the T/C [6] was 0%. The Weight loss [7] was -6%, the Weight loss [8] was -5% and the Weight loss [9] was -5%.
